Screens as filed in PubChem BioAssay.
A selection: hits, their analogues and other compounds. The true share with any hit is near 3%.
HTR1A agonist – human 5-HT1a receptor agonists, primary screen, cell-based, CHO, Ga15 NFAT-bla reporter; 5-hydroxytryptamine receptor 1A (Homo sapiens), P08908; CHO 5-HT1a Ga15 NFAT-bla reporter, FRET ratio; 0% basal, 100% maximal reference agonist; activation, % at 10 µM; 65,000 tested, 0.56% active;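 active = activation above the screen-wide mean activation plus 3 SD, cut at about 19% in these data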
5HT1E antag – 5-HT1E receptor antagonists, primary screen, cell-based, HTS; CHO 5-HT1E Ga15 NFAT-bla reporter, FRET, antagonist; inhibition, % at 6 µM; 65,000 tested, 0.99% active;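 active = inhibition above a set limit, the mean inhibition across every tested compound plus 3 SD, cut at about 29% in these data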;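 note: signal is the 460 over 535 nm emission ratio of beta-lactamase substrate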
S1P3 agonist – human S1P3 receptor agonists, primary screen, cell-based, primary and confirmation, NFAT-BLA reporter; activation, % at 4.5 µM; AID 373, 2006; S1P3 NFAT-BLA reporter cells, agonism, FRET ratio; relative to 1 µM S1P, basal subtracted; Sphingosine 1-phosphate receptor 3 (Homo sapiens), Q99500; 60,000 tested, 0.1% active;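 active = activation above the screen-wide mean plus 3 SD, cut at about 4.5% in these data, passing the limit was not always enough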
Target sequence (Q99500 whole entry, looked up): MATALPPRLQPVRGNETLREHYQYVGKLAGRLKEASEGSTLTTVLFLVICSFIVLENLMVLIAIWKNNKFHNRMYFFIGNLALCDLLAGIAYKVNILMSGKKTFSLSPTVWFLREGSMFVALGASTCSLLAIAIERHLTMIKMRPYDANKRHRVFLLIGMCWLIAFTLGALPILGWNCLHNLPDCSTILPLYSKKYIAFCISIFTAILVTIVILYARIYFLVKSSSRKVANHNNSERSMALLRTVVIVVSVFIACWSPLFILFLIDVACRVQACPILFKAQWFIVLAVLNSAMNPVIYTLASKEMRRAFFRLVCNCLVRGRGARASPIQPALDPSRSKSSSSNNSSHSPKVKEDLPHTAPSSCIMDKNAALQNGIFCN
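Benchmarks: high control 1 µM S1P / System: stable CHO line with human S1P3, Gα16, NFAT-BLA reporter / Dosing: single compound concentration, 4.5 µM final / Timing: 4 h compound at 37 °C, 2 h substrate at RT / Measured by: FRET β-lactamase substrate fluorescence, excitation 405 nm, 460/535 nm emission ratio, background-subtracted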
5-HT1A blocker – human 5-HT1a receptor antagonists, primary screen, cell-based, CHO, Ga15 NFAT-bla reporter | inhibition, % at 10 µM | CHO 5-HT1a Ga15 NFAT-bla reporter, antagonist mode | AID 612, 2007 | 62,000 tested, 0.68% active | 5-hydroxytryptamine receptor 1A (Homo sapiens), P08908;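 active = inhibition above the mean of all tested compounds plus 3 SD, cut at about 43% in these data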;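 note: receptor stimulated by 5-CT agonist at 100 nM near EC80; beta-lactamase reporter measured by ratiometric fluorescence of a cleavable substrate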
S1P1 ag pot – S1P1 agonists and agonism potentiators, primary screen, cell-based, primary and confirmation screens, CRE-bla reporter; activation, % at 9.5 µM; Sphingosine 1-phosphate receptor 1 (Homo sapiens), P21453; S1P1 CRE-bla cells, forskolin, beta-lactamase FRET, potentiator mode; S1P1 agonist co-added at EC20, 2 nM; 100% = saturating reference agonist, 0% = basal; 56,000 tested, 0.57% active;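 active = activation above a cutoff set at the mean activation of all tested compounds plus 3 SD, cut at about 54% in these data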;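 note: forskolin at 4 µM as EC80 and the EC20 agonist is SEW2871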
5HT1E ag – 5-HT1E receptor agonists, primary screen, cell-based, HTS. 5-hydroxytryptamine receptor 1E (Homo sapiens), P28566. CHO 5-HT1E Ga15 NFAT-bla reporter, FRET; 0% DMSO wells, 100% control agonist wells. activation, % at 6 µM. 65,000 tested, 0.69% active. AID 574, 2007;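 active = activation above a set limit, the screen-wide mean activation plus 3 SD, cut at about 8.5% in these data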
Hits are given with their value; – = inactive; · = not tested or not shown.

SMILES	HTR1A agonist	5HT1E antag	S1P3 agonist	5-HT1A blocker	S1P1 ag pot	5HT1E ag
Cc1n[nH]c(C)c1CCN	–	–	–	–	–	–
Cc1ccc2c(c1)C1CN(C)CCC1N2C(=O)c1ccc(Br)o1 (stereo unspecified)	–	–	·	59.6	·	–
CC[C@@H](CO)NC(=O)[C@@H]1C=C2c3cccc4c3c(cn4C)C[C@H]2N(C)C1	52.9	–	–	·	–	95.1
COc1ccc(Cn2c(N)c(C(=O)NCc3ccco3)c3nc4ccccc4nc32)cc1OC	–	–	–	–	–	–
COc1ccccc1N1CCN(Cc2ccc(Br)s2)CC1	–	–	–	44.2	–	–
COC(=O)CC1(CC(=O)OC)C(=O)NC(=O)NC1=O	–	–	–	–	–	–
COCCOC(=O)c1c(N)n(Cc2ccco2)c2nc3ccccc3nc12	–	–	–	·	–	–
Cc1cccc(NC(=O)CSc2nnc([C@@H](N)Cc3c[nH]c4ccccc34)o2)c1C	–	–	–	–	–	–
CN1CCN(c2nccc3c2ncn3C)CC1	–	–	–	–	–	9.8
Cc1ccc(C)c(C2(O)CC(C)N(C)CC2C)c1 (stereo unspecified)	–	–	–	·	–	–
CNCC(O)c1cccc(OC(=O)c2ccccc2C)c1 (stereo unspecified)	–	–	–	–	–	9.4
CCCNC(=O)c1c(N)n(Cc2ccc3c(c2)OCO3)c2nc3ccccc3nc12	36.3	–	–	–	–	–
CN1C[C@H](CNC(=O)OCc2ccccc2)C[C@@H]2c3cccc4c3c(cn4C)C[C@H]21	85.4	–	–	·	–	21.5
C=CCn1c(O)c(C=Nc2ccc(OC)cc2C)c(=O)[nH]c1=O	–	–	–	–	–	–
CC(=O)c1cccc(OCC(O)CN2CC=C(c3ccccc3)CC2)c1 (stereo unspecified)	–	–	–	65.4	–	–
CC(C)OC(=O)c1c(N)n(Cc2ccco2)c2nc3ccccc3nc12	–	28.8	–	·	–	–
CCn1nc(-c2ccccc2)nc2c(=O)n(C)c(=O)nc1-2	–	100.6	–	85.2	73.3	–
Cc1[nH]c2c(C(F)(F)F)cccc2c1CCN	–	–	–	–	–	66.7
COc1ccc2c(c1OC)C(=O)OC2c1c(O)n(Cc2ccc(F)cc2)c(=O)[nH]c1=O (stereo unspecified)	–	–	–	–	–	–
CCC(=NCCO)c1c(O)n(-c2ccc(Cl)cc2)c(=O)[nH]c1=O	–	–	–	–	–	–
CC1(C)NCCN2C(=O)CSC21 (stereo unspecified)	–	–	–	·	–	–
CCCN(CC#CCO)CCC	–	–	–	·	–	–
Nc1c(C(=O)NCc2ccco2)c2nc3ccccc3nc2n1CCN1CCCCC1	–	–	11.4	·	–	–
c1cc2n(c1)-c1c(ccc3c1OCO3)CNC2c1ccc2c(c1)OCO2 (stereo unspecified)	–	–	–	–	–	–
Cc1nc2cc(C(F)(F)F)ccc2n1C1CCN(Cc2nnnn2Cc2cccs2)CC1	–	–	·	–	·	–
SMILES	HTR1A agonist	5HT1E antag	S1P3 agonist	5-HT1A blocker	S1P1 ag pot	5HT1E ag
COc1ccc(C2NCc3ccc4c(c3-n3cccc32)OCO4)cc1O (stereo unspecified)	–	30.6	–	64.9	–	–
CCN1CC=C(c2c[nH]c3ccccc23)CC1	–	–	–	–	–	99.5
COc1ccc(Cc2nccc3cc(OC)c(OC)cc23)cc1OC	–	41.3	–	·	–	–
CCCCNC(=O)c1c(N)n(CCCOC)c2nc3ccccc3nc12	–	–	·	–	·	–
CC12CN3C(O)C(C)(C1)CC(C)(C2)C3O (stereo unspecified)	–	–	–	–	–	–
COc1ccc(C(=O)N2CCOCC2)cc1S(=O)(=O)N1CCC(C)CC1	40.2	–	–	–	·	–
O=C1OCCC1NC1=NCCC1 (stereo unspecified)	–	–	–	–	–	–
CC(C)n1nnnc1CN1CCN(C)CC1	–	–	–	–	–	–
Cc1nc2cc(C(F)(F)F)ccc2n1C1CCN(Cc2nnnn2Cc2ccc3c(c2)OCO3)CC1	–	37.5	–	–	–	–
Oc1ccc(C2NCc3ccccc3-n3cccc32)cc1Cl (stereo unspecified)	–	–	–	–	94.4	–
CC(=NCCN1CCCCC1)c1c(O)[nH]c(=O)[nH]c1=O	–	–	–	–	–	–
O=C(NC[P+](=O)O)OCc1ccccc1	–	–	–	–	–	–
C=Cn1ccnc1P(=S)(c1nccn1C=C)C1CCCCC1	–	–	·	–	·	–
CCOC(=O)N1CCC(NC(=O)CCc2nc(C3=CCN(C)CC3)no2)CC1	–	–	–	–	–	–
CCn1c(O)c(C=NCCc2c[nH]c3ccccc23)c(=O)[nH]c1=O	–	–	–	–	–	16.7
Cc1ccc2c(c1)[C@@H]1CN(C)CC[C@@H]1N2C(=O)Nc1cccc(C(F)(F)F)c1	–	–	–	·	–	–
CCOC(=O)c1cc2c(cn1)[nH]c1ccccc12	–	32.3	–	·	–	–
CCCCOC(=O)C1=C(N)OC2=C(C(=O)CC(C)(C)C2)[C@]12C(=O)N(C)c1ccccc12	–	–	–	–	–	–
Nc1c(C(=O)NC2CCCC2)c2nc3ccccc3nc2n1CC1CCCO1 (stereo unspecified)	28.1	–	8.2	–	–	–
CN(C)c1nc(OCCNC(=O)COc2ccc(Cl)cc2Cl)nc(N2CCCCC2)n1	–	101.6	–	–	·	–
CC(C)OCCCNC(=O)c1c(N)n(Cc2cccs2)c2nc3ccccc3nc12	41.1	–	12.1	–	–	10.7
Clc1ccc2c(N3CCNCC3)ccnc2c1	–	–	–	–	–	12.2
COc1ccc(C(=O)CN2CCOCC2)cc1F	–	–	–	·	–	–
